Results from ChEMBL document CHEMBL1275382, “Synthesis and SAR studies of chiral non-racemic dexoxadrol analogues as uncompetitive NMDA receptor antagonists” (Bioorg Med Chem, 2010).

How the values were obtained:
[1] = target: Sigma non-opioid intracellular receptor 1 (Homo sapiens, UniProt Q99720); experiment: Binding affinity to sigma1 receptor
Procedure, shortened: (§1)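 Radioligand competition binding with at least six test-compound concentrations, each run in triplicate. Incubations were stopped by rapid filtration through filters presoaked 2 h in 0.5% aqueous polyethylenimine, and bound radioactivity was counted by solid scintillation. IC50 came from non-linear regression and Ki from the Cheng–Prusoff equation. Values are mean ± SEM of three independent experiments.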

[2] = Binding affinity to NMDA receptor ifenprodil binding site; procedure, shortened: as §1
[3] = Binding affinity to sigma2 receptor; procedure, shortened: as §1

Sigma non-opioid intracellular receptor 1, sequence (Q99720 whole entry): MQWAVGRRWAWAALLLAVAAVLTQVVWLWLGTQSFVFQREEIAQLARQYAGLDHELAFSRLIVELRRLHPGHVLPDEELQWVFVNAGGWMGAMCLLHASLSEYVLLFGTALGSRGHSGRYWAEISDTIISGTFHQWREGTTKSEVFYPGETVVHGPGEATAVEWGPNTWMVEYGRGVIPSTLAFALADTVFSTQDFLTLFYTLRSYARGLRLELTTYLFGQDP

| SMILES | Ki [1] | Ki [2] | Ki [3] |
| --- | --- | --- | --- |
| FC1CCNC(C2COC(c3ccccc3)(c3ccccc3)O2)C1 (racemic) | > 800 nM | > 1000 nM | > 1000 nM |
| c1ccc(C2(c3ccccc3)OCC(C3CCCCN3)O2)cc1 (racemic) [DIOXADROL] | > 800 nM | > 1000 nM | > 1000 nM |

The next lines start with the values.

| Ki [1] | Ki [2] | Ki [3] | SMILES |
| --- | --- | --- | --- |
| > 800 nM | > 1000 nM | > 1000 nM | O=C1CCNC(C2COC(c3ccccc3)(c3ccccc3)O2)C1 (racemic) |
| > 800 nM | > 1000 nM | > 1000 nM | OC1CCNC(C2COC(c3ccccc3)(c3ccccc3)O2)C1 (racemic) |
| > 800 nM | > 1000 nM | > 1000 nM | FC1(F)CCNC(C2COC(c3ccccc3)(c3ccccc3)O2)C1 (racemic) |
